Active and inactive are the calls of the source. The calls are words filed in the database; no cut-off is given here.
Experiments:
Rattus norvegicus [1] = organism: Rattus norvegicus; test: Allosteric modulation of rat GABAA alpha1beta2gamma2S receptor expressed in Xenopus laevis oocytes assessed as potentiation of GABA-induced chloride ion current at holding potential -70 mV at 100 uM by two-microelectrode voltage clamp assay relative to GABA-treated control; type: cell-based
Procedure, shortened: (§1)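 Stage V–VI Xenopus laevis oocytes were injected with 50 nL of rat α1, β2 and γ2S cRNA mixed 1:1:10 (about 300–3000 pg/nL per subunit), stored at 18 °C in ND96, and recorded on days 1–5. Two-electrode clamp was at −70 mV in pH 7.4 HEPES bath. Compound was applied by fast perfusion with GABA EC3–10, in 1% DMSO final. Enhancement = I(GABA+Comp)/IGABA − 1.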

[2] = biological target: GABA A receptor alpha-3/beta-2/gamma-2 (Homo sapiens) (UniProt P47870+P18507+P34903); test: Modulation of GABAA alpha3beta2gamma2S receptor (unknown origin) expressed in Xenopus laevis oocytes assessed as potentiation of EC3 to 10 GABA-induced chloride ion current at holding potential -70 mV at 1 to 300 uM by two-microelectrode voltage clamp assay relative to GABA-treated control; type: cell-based
Rattus norvegicus [3] = organism: Rattus norvegicus; test: Agonist activity rat GABAA alpha1beta2gamma2S receptor expressed in Xenopus laevis oocytes assessed as potentiation of GABA-induced chloride ion current at holding potential -70 mV at <100 uM compound treated prior to GABA challenge by two-microelectrode voltage clamp assay; type: cell-based
[4] = biological target: GABA A receptor alpha-2/beta-2/gamma-2 (Homo sapiens) (UniProt P47870+P18507+P47869); test: Modulation of GABAA alpha2beta2gamma2S receptor (unknown origin) expressed in Xenopus laevis oocytes assessed as potentiation of EC3 to 10 GABA-induced chloride ion current at holding potential -70 mV at 1 to 300 uM by two-microelectrode voltage clamp assay relative to GABA-treated control; type: cell-based
Homo sapiens [5] = organism: Homo sapiens; test: Modulation of GABAA alpha5beta2gamma2S receptor (unknown origin) expressed in Xenopus laevis oocytes assessed as potentiation of EC3 to 10 GABA-induced chloride ion current at holding potential -70 mV at 1 to 300 uM by two-microelectrode voltage clamp assay relative to GABA-treated control; type: cell-based
[6] = biological target: GABA-A receptor; alpha-1/beta-3/gamma-2 (Homo sapiens) (UniProt P14867+P18507+P28472); test: Modulation of GABAA alpha1beta3gamma2S receptor (unknown origin) expressed in Xenopus laevis oocytes assessed as potentiation of EC3 to 10 GABA-induced chloride ion current at holding potential -70 mV 1 to 300 uM by two-microelectrode voltage clamp assay relative to GABA-treated control; type: cell-based
Homo sapiens [7] = organism: Homo sapiens; test: Modulation of GABAA alpha1beta1gamma2S receptor (unknown origin) expressed in Xenopus laevis oocytes assessed as potentiation of EC3 to 10 GABA-induced chloride ion current at holding potential -70 mV at 1 to 300 uM by two-microelectrode voltage clamp assay relative to GABA-treated control; type: cell-based
[8] = (§2) Allosteric modulation of rat GABAA alpha1beta2gamma2S receptor expressed in Xenopus laevis oocytes assessed as potentiation of EC3 to 10 GABA-induced chloride ion current at holding potential -70 mV by two-microelectrode voltage clamp assay; type: cell-based; procedure, shortened: as §1
Rattus norvegicus [9] = organism: Rattus norvegicus; test: as §2; type: cell-based; procedure, shortened: as §1
[10] = Potency index, ratio of compound activity for modulation of rat GABAA alpha1beta2gamma2S receptor assessed as EC3 to 10 GABA-induced chloride ion current to clotiazepam activity for modulation of GABAA alpha1beta2gamma2S receptor (unknown origin) assessed as potentiation of EC5 to 10 GABA-induced chloride ion current
Homo sapiens [11] = organism: Homo sapiens; test: Modulation of GABAA alpha4beta2gamma2S receptor (unknown origin) expressed in Xenopus laevis oocytes assessed as potentiation of EC3 to 10 GABA-induced chloride ion current at holding potential -70 mV at 1 to 300 uM by two-microelectrode voltage clamp assay relative to GABA-treated control; type: cell-based
[12] = biological target: T1, GABA-A receptor; alpha-1/beta-3/gamma-2 (Homo sapiens, UniProt P14867+P18507+P28472); test: Modulation of GABAA alpha1beta3gamma2S receptor (unknown origin) expressed in Xenopus laevis oocytes assessed as potentiation of EC3 to 10 GABA-induced chloride ion current at holding potential -70 mV by two-microelectrode voltage clamp assay; type: cell-based
T1 sequence (P14867 whole entry): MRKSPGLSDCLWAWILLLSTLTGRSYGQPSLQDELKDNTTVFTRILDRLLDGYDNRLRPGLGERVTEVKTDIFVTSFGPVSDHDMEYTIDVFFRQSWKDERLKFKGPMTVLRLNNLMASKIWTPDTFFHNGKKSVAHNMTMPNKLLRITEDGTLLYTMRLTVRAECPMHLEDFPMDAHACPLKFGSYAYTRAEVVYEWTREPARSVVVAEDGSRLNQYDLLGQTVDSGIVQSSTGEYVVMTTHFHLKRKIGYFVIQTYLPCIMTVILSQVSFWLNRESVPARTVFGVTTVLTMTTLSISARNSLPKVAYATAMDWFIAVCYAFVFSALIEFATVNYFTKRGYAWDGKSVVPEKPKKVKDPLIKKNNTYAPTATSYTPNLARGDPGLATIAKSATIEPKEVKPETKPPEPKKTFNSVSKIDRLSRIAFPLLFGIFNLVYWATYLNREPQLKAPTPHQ
T1 sequence (P18507 whole entry): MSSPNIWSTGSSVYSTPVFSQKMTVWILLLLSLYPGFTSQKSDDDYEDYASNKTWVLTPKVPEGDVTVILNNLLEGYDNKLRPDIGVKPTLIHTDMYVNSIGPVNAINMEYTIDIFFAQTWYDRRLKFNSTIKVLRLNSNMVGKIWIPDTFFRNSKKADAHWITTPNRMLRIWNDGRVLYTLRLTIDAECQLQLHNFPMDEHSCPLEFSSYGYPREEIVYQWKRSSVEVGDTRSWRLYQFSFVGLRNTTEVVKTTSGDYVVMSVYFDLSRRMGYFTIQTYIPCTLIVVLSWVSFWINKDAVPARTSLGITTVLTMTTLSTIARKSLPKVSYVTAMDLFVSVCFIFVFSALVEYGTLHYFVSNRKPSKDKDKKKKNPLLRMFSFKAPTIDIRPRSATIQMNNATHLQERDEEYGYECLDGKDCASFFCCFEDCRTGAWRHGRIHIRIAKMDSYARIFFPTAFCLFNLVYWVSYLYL
T1 sequence (P28472 whole entry): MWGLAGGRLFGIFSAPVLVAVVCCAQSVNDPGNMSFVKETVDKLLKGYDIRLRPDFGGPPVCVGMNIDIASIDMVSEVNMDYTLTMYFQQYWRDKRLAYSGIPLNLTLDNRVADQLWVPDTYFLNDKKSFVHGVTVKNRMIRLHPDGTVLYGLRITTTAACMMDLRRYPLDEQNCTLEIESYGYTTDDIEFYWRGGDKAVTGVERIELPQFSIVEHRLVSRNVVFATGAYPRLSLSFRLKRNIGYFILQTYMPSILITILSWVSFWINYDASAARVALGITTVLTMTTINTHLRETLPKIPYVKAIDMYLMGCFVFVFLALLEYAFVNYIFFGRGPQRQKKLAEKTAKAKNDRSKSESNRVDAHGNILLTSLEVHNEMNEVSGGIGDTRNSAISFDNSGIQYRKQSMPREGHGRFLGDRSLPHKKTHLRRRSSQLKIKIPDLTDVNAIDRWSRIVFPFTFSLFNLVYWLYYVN

Q: Which results are given for COc1cc(O)cc(CCc2cccc(O)c2)c1 [BATATASIN III]?
A: Activity (Rattus norvegicus [1]): 628%; Imax [2]: 1690%; Activity (Rattus norvegicus [3]): inactive; Imax [4]: 1030%; Imax (Homo sapiens [5]): 1380%; Imax [6]: 1250%; Imax (Homo sapiens [7]): 1250%; EC50 [8]: 52.5 µM; Activity (Rattus norvegicus [9]): Dose-dependent effect; Ratio [10]: 4; Imax (Homo sapiens [11]): 1590%; EC50 [12]: 67.2 µM
